{"source": "paper PMC4299864", "about": "(Chirality, 2013)", "type_in_all_cases": "cell-based", "key": {"[1]": {"target": "T1, human FPR1 (Homo sapiens, UniProt P21462)", "T1 sequence (P21462 1-350)": "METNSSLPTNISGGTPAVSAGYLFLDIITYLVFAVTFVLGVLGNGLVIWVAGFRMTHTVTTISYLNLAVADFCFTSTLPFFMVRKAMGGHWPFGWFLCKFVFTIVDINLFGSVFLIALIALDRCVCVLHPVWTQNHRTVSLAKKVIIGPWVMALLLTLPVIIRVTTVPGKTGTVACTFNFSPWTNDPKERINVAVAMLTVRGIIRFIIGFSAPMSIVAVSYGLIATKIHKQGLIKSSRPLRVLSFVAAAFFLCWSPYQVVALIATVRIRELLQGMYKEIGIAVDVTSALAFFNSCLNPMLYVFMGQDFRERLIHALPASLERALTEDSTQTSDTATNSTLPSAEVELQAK", "test": "Ca2+ mobilization in HL-60 cells transfected with FPR1", "conditions": "HL-60-FPR1 cells; for Ca2+ Mobilization Efficacy, FPR1: percent of the response induced by 5 nM fMLF; for EC50: read-out: Ca2+ Mobilization EC50, FPR1, mean of three independent experiments, N.A. = no activity, limits efficacy > 20 % and EC50 < 50 μM", "summary_of_the_method": "(§1)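 Stably transfected HL-60 cells were grown in RPMI 1640 with 10% heat-inactivated FCS, 10 mM HEPES and G418 (1 mg/mL). Cells were loaded with Fluo-4 AM (1.25 μg/mL final) for 30 min at 37 °C in the dark, then resuspended in HBSS with Ca²⁺/Mg²⁺ at 2 × 10⁵ cells/well. Fluorescence (ex 485/em 538 nm) was read every 5 s for 240 s at room temperature after compound addition. Peak change over baseline was set against 5 nM fMLF (FPR1) or 5 nM WKYMVm (FPR2, FPR3) as 100%. Curves had 5–6 points, from three independent experiments.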"}, "[2]": {"target": "T2, human FPR2 (Homo sapiens, UniProt P25090)", "T2 sequence (P25090 1-351)": "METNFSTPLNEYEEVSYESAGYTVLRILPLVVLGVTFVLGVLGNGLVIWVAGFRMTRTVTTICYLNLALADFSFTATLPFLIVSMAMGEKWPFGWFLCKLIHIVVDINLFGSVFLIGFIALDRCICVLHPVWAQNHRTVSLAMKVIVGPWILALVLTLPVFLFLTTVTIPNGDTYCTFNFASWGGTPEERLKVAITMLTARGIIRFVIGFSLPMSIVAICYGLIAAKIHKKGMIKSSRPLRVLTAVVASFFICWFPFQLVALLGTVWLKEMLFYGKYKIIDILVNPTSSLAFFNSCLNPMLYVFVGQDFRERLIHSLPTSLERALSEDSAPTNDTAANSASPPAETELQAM", "test": "Ca2+ mobilization in HL-60 cells transfected with FPR2", "conditions": "HL-60-FPR2 cells; for Ca2+ Mobilization Efficacy, FPR2: percent of the response induced by 5 nM WKYMVm; for EC50: read-out: Ca2+ Mobilization EC50, FPR2, mean of three independent experiments, N.A. = no activity, limits efficacy > 20 % and EC50 < 50 μM", "summary_of_the_method": "as §1"}, "[3]": {"target": "T3, human FPR3 (Homo sapiens, UniProt P25089)", "T3 sequence (P25089 1-353)": "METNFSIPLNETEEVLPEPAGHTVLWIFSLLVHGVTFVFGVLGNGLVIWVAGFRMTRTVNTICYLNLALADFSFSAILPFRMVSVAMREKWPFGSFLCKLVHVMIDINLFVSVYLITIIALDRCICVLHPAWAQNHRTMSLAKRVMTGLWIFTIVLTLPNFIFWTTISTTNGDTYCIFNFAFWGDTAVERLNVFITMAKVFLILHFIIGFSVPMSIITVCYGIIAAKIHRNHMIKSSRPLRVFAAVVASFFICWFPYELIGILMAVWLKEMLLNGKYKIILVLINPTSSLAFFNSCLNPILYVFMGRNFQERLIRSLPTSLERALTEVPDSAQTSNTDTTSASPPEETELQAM", "test": "Ca2+ mobilization in HL-60 cells transfected with FPR3", "conditions": "HL-60-FPR3 cells; for Ca2+ Mobilization Efficacy, FPR3: percent of the response induced by 5 nM WKYMVm; for EC50: read-out: Ca2+ Mobilization EC50, FPR3, mean of three independent experiments, N.A. = no activity, limits efficacy > 20 % and EC50 < 50 μM", "summary_of_the_method": "as §1"}}, "data": [{"molecule": "CC1CC(c2ccccc2)=NN(CC(=O)Nc2ccc(Br)cc2)C1=O", "note": "(racemic) [(±)-4a, (±)-N-(4-Bromophenyl)-2-[5-methyl-6-oxo-3-phenyl-5,6-dihydropyridazin-1(4H)-yl]acetamide]", "values": [{"measurement": "Ca2+ Mobilization Efficacy, FPR1", "setting": "[1]", "result": 55, "unit": "%"}, {"measurement": "EC50", "setting": "[1]", "result": 23.5, "unit": "µM"}, {"measurement": "Ca2+ Mobilization Efficacy, FPR2", "setting": "[2]", "result": 65, "unit": "%"}, {"measurement": "EC50", "setting": "[2]", "result": 7, "unit": "µM"}]}, {"molecule": "Cc1cc(-c2ccccc2)nn(CC(=O)Nc2ccc(Br)cc2)c1=O", "note": "[8a, N-(4-Bromophenyl)-2-[5-methyl-6-oxo-3-phenylpyridazin-1(6H)-yl]acetamide]", "values": [{"measurement": "Ca2+ Mobilization Efficacy, FPR1", "setting": "[1]", "result": 50, "unit": "%"}, {"measurement": "Ca2+ Mobilization Efficacy, FPR2", "setting": "[2]", "result": 45, "unit": "%"}]}, {"molecule": "C[C@H]1CC(c2ccccc2)=NN(CC(=O)Nc2ccc(Br)cc2)C1=O", "note": "[S-(-)-4a, S-(-)-N-(4-Bromophenyl)-2-[5-methyl-6-oxo-3-phenyl-5,6-dihydropyridazin-1(4H)-yl] acetamide]", "values": [{"measurement": "Ca2+ Mobilization Efficacy, FPR1", "setting": "[1]", "result": 75, "unit": "%"}, {"measurement": "EC50", "setting": "[1]", "result": 19.5, "unit": "µM"}, {"measurement": "Ca2+ Mobilization Efficacy, FPR2", "setting": "[2]", "result": 95, "unit": "%"}, {"measurement": "EC50", "setting": "[2]", "result": 10.7, "unit": "µM"}, {"measurement": "Ca2+ Mobilization Efficacy, FPR3", "setting": "[3]", "result": 40, "unit": "%"}, {"measurement": "EC50", "setting": "[3]", "result": 8.3, "unit": "µM"}]}, {"molecule": "C[C@@H]1CC(c2ccccc2)=NN(CC(=O)Nc2ccc(Br)cc2)C1=O", "note": "[R-(+)-4a, R-(+)-N-(4-Bromophenyl)-2-[5-methyl-6-oxo-3-phenyl-5,6-dihydropyridazin-1(4H)-yl] acetamide]", "values": [{"measurement": "Ca2+ Mobilization Efficacy, FPR1", "setting": "[1]", "result": 80, "unit": "%"}, {"measurement": "EC50", "setting": "[1]", "result": 24.4, "unit": "µM"}, {"measurement": "Ca2+ Mobilization Efficacy, FPR2", "setting": "[2]", "result": 85, "unit": "%"}, {"measurement": "EC50", "setting": "[2]", "result": 10, "unit": "µM"}, {"measurement": "Ca2+ Mobilization Efficacy, FPR3", "setting": "[3]", "result": 40, "unit": "%"}, {"measurement": "EC50", "setting": "[3]", "result": 7.1, "unit": "µM"}]}]}
